Measurements taken from ChEMBL document CHEMBL5131498, “Synthesis and biological evaluation of orally active prodrugs and analogs of para-aminosalicylic acid (PAS)” (Eur J Med Chem, 2022).
Values after ≈ are worked out from the molar mass of the structure shown.

What was measured:
Assay type in all cases: functional
[1] = test system: Mycobacterium tuberculosis; assay: Antimycobacterial activity against multidrug resistant Mycobacterium tuberculosis H37Rv assessed as inhibition of bacterial growth measured after 2 weeks by microbroth dilution method; conditions: 336 h
Method in brief: (§1)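 Diluted 1000-fold into 96-well plates with 2-fold serial compound dilutions and incubated at 37 °C for 2 weeks. Growth scored by mirror at 1 and 2 weeks. MIC is the lowest concentration completely inhibiting growth; tested in duplicate. DMSO, isoniazid and linezolid served as controls.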

[2] = test system: Mycobacterium tuberculosis; assay: Antimycobacterial activity against extensively drug resistant Mycobacterium tuberculosis H37Rv assessed as inhibition of bacterial growth measured after 2 weeks by microbroth dilution method; conditions: 336 h; method in brief: as §1
[3] = test system: Mycobacterium tuberculosis; assay: Antimycobacterial activity against PAS resistant Mycobacterium tuberculosis H37Rv harboring E153A mutant assessed as inhibition of bacterial growth measured after 2 weeks by microbroth dilution method; method in brief: as §1
[4] = test system: Mycobacterium tuberculosis; assay: Antimycobacterial activity against PAS resistant Mycobacterium tuberculosis H37Rv harboring S150G mutant assessed as inhibition of bacterial growth measured after 2 weeks by microbroth dilution method; method in brief: as §1
[5] = test system: Mycobacterium tuberculosis; assay: Antimycobacterial activity against PAS resistant Mycobacterium tuberculosis H37Rv harboring R49W mutant assessed as inhibition of bacterial growth measured after 2 weeks by microbroth dilution method; method in brief: as §1

Structure (SMILES)	MIC90 [1] [µM]	MIC90 [2] [µM]	MIC90 [3]	MIC90 [4]	MIC90 [5]
Nc1cc(O)c(C(=O)O)cc1F	6.3 (≈ 1.08 µg/mL)	≥ 50	>=50 uM	>=50 uM	>=50 uM
Nc1ccc(C(=O)O)c(O)c1 [AMINOSALICYLIC ACID]	0.2 (≈ 0.0306 µg/mL)	≥ 50	12.5 µM (≈ 1.91 µg/mL)	12.5 µM (≈ 1.91 µg/mL)	12.5 µM (≈ 1.91 µg/mL)
NNC(=O)c1ccncc1 [ISONIAZID]	0.4 (≈ 0.0549 µg/mL)	6.3 (≈ 0.864 µg/mL)	0.3 µM (≈ 0.0411 µg/mL)	0.3 µM (≈ 0.0411 µg/mL)	0.3 µM (≈ 0.0411 µg/mL)
CC(=O)NC[C@H]1CN(c2ccc(N3CCOCC3)c(F)c2)C(=O)O1 [LINEZOLID]	0.8 (≈ 0.27 µg/mL)	0.9 (≈ 0.304 µg/mL)	1.9 µM (≈ 0.641 µg/mL)	1.9 µM (≈ 0.641 µg/mL)	1.9 µM (≈ 0.641 µg/mL)
